14-3-3 Bad PPI: disrupts binding of bovine 14-3-3 zeta to phospho-Bad peptide | P63103 | TR-FRET 14-3-3zeta/Dy647-pBad peptide displacement, 1 h | inhibition, % at 21.7 µM | 220,000 compounds, 0.71% hits | AID 781;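 active = inhibition above about 70%, limit read from the data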
Target sequence (P63103 whole entry, looked up): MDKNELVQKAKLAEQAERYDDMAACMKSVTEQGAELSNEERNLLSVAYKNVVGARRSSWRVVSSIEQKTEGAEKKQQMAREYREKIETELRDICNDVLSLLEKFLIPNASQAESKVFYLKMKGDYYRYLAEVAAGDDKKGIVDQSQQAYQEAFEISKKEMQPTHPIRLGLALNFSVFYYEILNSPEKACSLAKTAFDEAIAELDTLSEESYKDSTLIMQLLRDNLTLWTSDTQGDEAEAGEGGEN
Mdm2 ligase inh: blocks human Mdm2 ubiquitin ligase activity. signal enhancement, % at 5 µM. 210,000 compounds, 0.11% hits. cell-based MDM2 ubiquitination luciferase reporter, 2 h; 0 = plate control, 100 = twice control, blank-subtracted. Q00987;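 active = signal enhancement of 30% or more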;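 note: luminescence tracks abundance of the self-degrading MDM2-luciferase fusion protein; higher signal means inhibition of MDM2 E3 ligase activity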
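Material: Stable MDM2–luciferase fusion reporter cells | Amount: 2000 cells seeded into each well | Dosing: One concentration, 5 µM, with 0.2% DMSO | Incubation: 4 h cell settling then 2 h compound exposure, 37 °C | Measured by: Luciferase luminescence | Read-out basis: % enhancement relative to plate controls after blank subtraction | Benchmarks: Control and blank well means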
Wee1 degr inh: inhibitors of human Wee1 degradation; HeLa Luc-Wee1K328M stability, luciferase luminescence; 100% = proteasome inhibitor MG132 effect; AID 1321; reporter increase, % at 5 µM; 220,000 compounds, 1.2% hits;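 active = activation above the mean of all tested compounds plus 3 SD, set per screening run, cut at about 8.8% in these data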;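 note: cells exposed to compound for 20 h before luminescence read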
Tb hexokinase: blocks Trypanosoma brucei hexokinase 1 activity | AID 1430 | 220,000 compounds, 0.11% hits | recombinant TbHK1, G6PDH-coupled NADH A340 | inhibition, % at 10 µM;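 active = inhibition of 50% or more in the single-dose primary screen; inactive = inhibition below 50%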
Hck-Nef inh: inhibitors of human Hck kinase activated by Nef. Recombinant Hck-YEEI plus Nef, Z-Lyte FRET kinase assay. inhibition, % at 20 µM. 220,000 compounds, 0.68% hits;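 active = Hck-Nef kinase inhibition above about 50%, limit read from the data; inactive = inhibition below that limit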
Wee1 stab conf: human Wee1 degradation inhibition, confirmation; shares compounds with Wee1 degr inh; HeLa Luc-Wee1K328M degradation, luminescence; vehicle 0%, proteasome-blocked wells 100%; activation, % at 5 µM; 1,100 compounds, 4% hits; AID 1410; in the data active = activation above about 8.9%
Large screens that a line does not name were inactive (follow-up assays come after a bar, where shown). Rows were chosen to be rich in hits. Some 2.7% of all compounds tested hit in one or more screens of this group.

CC1CCCC(NC(=S)NC(=O)c2ccccc2Br)C1C (stereo not given)	none
COc1ccc([N+](=O)[O-])cc1NC(=O)CCN1CCN(CCO)CC1	Wee1 degr inh 18.6 | Wee1 stab conf inactive
COc1ccc(NC(=O)CCN2C(=O)C3C4CCC(C4)C3C2=O)cc1 (stereo not given)	Wee1 degr inh 12 | Wee1 stab conf inactive
C=CCOC(=O)C1=C(C)NC(SCC(=O)N(CC)CC)=C(C#N)C1c1ccccc1 (stereo not given)	none
COc1cc(NC(=O)COC(=O)CNC(=O)c2ccc(Cl)cc2)c(C)cc1[N+](=O)[O-]	Wee1 degr inh 12 | Wee1 stab conf inactive
Cc1cc(F)ccc1NC(=O)c1ccc(NS(=O)(=O)c2cc(C(C)(C)C)ccc2C)cc1	Wee1 degr inh 13 | Wee1 stab conf inactive
Cc1ccc(NC(=O)c2scc3c2CCCC3)cc1	Wee1 degr inh 12 | Wee1 stab conf inactive
CCn1c(N2CCN(S(=O)(=O)c3ccc(Cl)cc3)CC2)nc2ccccc21	Wee1 degr inh 26 | Wee1 stab conf inactive
CCCn1c(NC(=O)c2ccccc2)nc2ccccc21	none
CCCC(C(=O)NC1CCCC1)N(CCCN1CCOCC1)C(=O)c1snc(C(N)=O)c1N (stereo not given)	none
O=C(CNC(=O)c1ccncc1)N/N=C/c1ccc(O)cc1O	Wee1 degr inh 13.5 | Wee1 stab conf inactive
COC(CNC(=O)c1ccc2nc(-c3cccs3)c(-c3cccs3)nc2c1)OC	Wee1 degr inh 12 | Wee1 stab conf inactive
Cc1nc2ccc(F)cc2cc1C(=O)Nc1ccc(Cl)c(Cl)c1	Wee1 degr inh 15 | Wee1 stab conf inactive
Cc1ccc(NC(=O)c2cc3c(s2)CCCC3)cc1	Wee1 degr inh 16 | Wee1 stab conf inactive
CN(CC(=O)NC1CCCCCC1)S(=O)(=O)c1ccc2c(c1)n(C)c(=O)c(=O)n2C	none
CC(=O)c1ccc(NC(=S)NCCc2ccc(S(N)(=O)=O)cc2)cc1	Wee1 degr inh 27 | Wee1 stab conf inactive
O=C(Nc1ccc(S(=O)(=O)Nc2nccs2)cc1)c1cc(-c2ccccc2Cl)nc2ccccc12	none
Cc1nc(Nc2ccccc2Cl)sc1C(=O)Nc1ccccc1	Wee1 degr inh 16.8 | Wee1 stab conf inactive
CCOC(=O)C1CCCCN1Cc1cccc(F)c1 (stereo not given)	14-3-3 Bad PPI 71.1
CN(C)S(=O)(=O)Oc1cccc(C(=O)Nc2ccc(Cl)c(Cl)c2)c1	none
CNC(=S)N1N=C(c2ccccc2)CC1c1ccc(OC)c(OC)c1 (stereo not given)	none
Cc1cccn2c1nc(=S)n2C(=O)c1ccco1	Wee1 degr inh 12 | Wee1 stab conf 10
CCn1cc(CNC(=O)/C=C/c2ccc([N+](=O)[O-])cc2)cn1	none
COc1cc(CNc2ccc(N3CCN(C(C)=O)CC3)cc2)ccc1OCc1ccc(F)cc1	Wee1 degr inh 12 | Wee1 stab conf inactive
C/C(=N\NC(=O)c1ccccc1)c1ccc(NC(=O)c2cccs2)cc1	Wee1 degr inh 12.6 | Wee1 stab conf inactive
O=C(COc1ccccc1)Nc1ccc(Cl)cc1Cl	none
CCOC(=O)C1C(=O)CC(C)(O)C(C(=O)OCC)C1c1cccc(OC)c1 (stereo not given)	none
Cc1ccc(NC(=O)COC(=O)[C@H](C)N2C(=O)C3CC=CCC3C2=O)cc1S(=O)(=O)N(C)C (stereo not given in full)	Wee1 degr inh 14 | Wee1 stab conf inactive
CCOc1ccc(-c2cc(C(=O)NN3CCN(C)CC3)c3cc(Cl)ccc3n2)cc1	Wee1 degr inh 11 | Wee1 stab conf inactive
Cc1ccc(NCC(=O)N/N=C\c2ccc[nH]2)cc1	none
COc1cc(C(=O)NCC(C)C)cc(OC)c1OC	none
COc1cc(NC(=O)COC(=O)CNC(=O)c2ccc(C)cc2)c(C)cc1[N+](=O)[O-]	none
CC(=O)Nc1ccc(NC(=O)c2ccc(NS(=O)(=O)c3cc(C(C)(C)C)ccc3C)cc2)cc1	none (no result: Mdm2 ligase inh)
Cc1ccc(NC(=O)CC2S/C(=N/N=C/c3c[nH]c4ccccc34)NC2=O)cc1 (stereo not given)	Wee1 degr inh 9.7 (no result: Mdm2 ligase inh)
CC(NC(=O)COC(=O)c1ccc([N+](=O)[O-])s1)c1ccccc1 (stereo not given)	Wee1 degr inh 8.9
CN1CCN(c2oc(Cc3cccc4ccccc34)nc2C#N)CC1	Wee1 degr inh 13 | Wee1 stab conf inactive
Cc1nc(Nc2ccc3c(c2)OCCO3)c2oc3ccccc3c2n1	14-3-3 Bad PPI 73
Cn1ncc(Br)c1C(=O)Nc1cccc(C(F)(F)F)c1	none
CCN(CC)C(=O)c1sc2c(c1C)c(=O)n(-c1ccc(OC)cc1OC)c(=O)n2CC(=O)c1ccccc1	Wee1 degr inh 12 | Wee1 stab conf inactive
CCOC(=O)N1CCN(C(=O)c2cc(-c3ccc(OCC)cc3)nc3ccccc23)CC1	Wee1 degr inh 12 | Wee1 stab conf 22
Cc1ccc(/C=C/C(=O)Nc2ccc(Oc3ccccc3)cc2)o1	Wee1 degr inh 14.9 | Wee1 stab conf inactive
COc1ccc(NC(=O)/C=C2\SC(=O)NC2=O)cc1	Wee1 degr inh 15.2 | Wee1 stab conf inactive
c1ccc2c(-c3c[nH]c4ccccc34)c3ccccc3nc2c1	Wee1 degr inh 12 | Wee1 stab conf inactive
COc1ccc(NC(=O)Nc2ccccc2SC)cc1	Wee1 degr inh 11 | Wee1 stab conf inactive
Cc1nc(-c2cccc(S(=O)(=O)N3CCC(C)CC3)c2)cs1	none
CC(=O)O/N=C/c1c(NCc2ccccc2)nc2c(C)cccn2c1=O	Wee1 degr inh 12 | Wee1 stab conf inactive
COc1ccc(N2C(=O)C(CC(=O)Nc3ccc(F)cc3)N(CCc3ccc(OC)c(OC)c3)C2=O)cc1 (stereo not given)	none
CC[n+]1ccc(C)c2cc(S(=O)C(F)(F)F)ccc21 (stereo not given)	none
CCOC(=O)CNc1ncnc2nc[nH]c12	none
CCN1C(=O)c2cccc3c(S(=O)(=O)Nc4ccc(OC)cc4OC)ccc1c23	none
COc1ccc(N=Cc2c(O)[nH]c3ccccc23)cc1	none
CCN(CC(=O)Nc1cc(C)c(Cl)cc1OC)CC(=O)NC1CCS(=O)(=O)C1 (stereo not given)	none
COc1ccc(OC)c(C2C(C#N)=C(N)Oc3cc(N)ccc32)c1 (stereo not given)	none
CCOC(=O)c1ccc(NC(=O)CC2S/C(=N/N=C/c3c[nH]c4ccccc34)NC2=O)cc1 (stereo not given)	none
O=C(Nc1cccs1)Nc1ccc(Br)cc1F	Wee1 degr inh 14 | Wee1 stab conf inactive
O=C(O)CCCN1C(=O)/C(=C/c2ccc(-c3nc4ccccc4s3)o2)SC1=S	none
CCCCC(=O)Nc1ccc(C(N)=O)cc1	none
CC(C)(C)C(=O)Nc1ccccc1C(=O)OCC(=O)c1ccc2c(c1)OCCO2	none
CC(C)(C)OC(=O)C(Cl)(C(=O)OC(C)(C)C)c1ccc2nnnn2n1	Wee1 degr inh 11.0 | Wee1 stab conf inactive

Screens: PubChem BioAssay, several laboratories
